Measured values of several laboratories.
Each line is one published result; the experiments were not run side by side.
Medium: plasma

Compound | host | route | dose | measurement | value
Cc1ncsc1-c1ccc([C@H](CC(=O)N2CC3(C2)CN(c2ccc(C#Cc4ccc(C(=O)N5CCC(n6cc(-c7ccc8c(c7)CCN8C(=O)Cc7cccc(OC(F)(F)F)c7)c7c(N)ncnc76)CC5)cc4)cn2)C3)NC(=O)[C@@H]2C[C@@H](O)CN2C(=O)[C@@H](NC(=O)C2(F)CC2)C(C)(C)C)cc1 | male C57BL/6 mouse | intravenous | 1 mg/kg | clearance | 2.8 mL/min/kg
Cc1cc(-c2ccnc3[nH]cc(F)c23)cc(F)c1[C@@]1(O)[C@H](C)CN(C(=O)CN)C[C@@H]1C | male CD-1 mouse | intravenous | 1 mg/kg | clearance | 0.775 mL/min/kg
O=C1CCC(N2Cc3cc(C4CCN(Cc5ccccc5)CC4)ccc3C2=O)C(=O)N1 (stereo not drawn) | male CD-1 mouse | intravenous | 1 mg/kg | clearance | 48 mL/min/kg
Cc1nc2ccc(OCc3ccc(C(F)(F)F)cc3)cc2[nH]1 | male BALB/c mouse | oral | 10 mg/kg | CL/F | 12.7 mL/min/kg
Cc1ccc(OCC(=O)N[C@@H](Cc2c[nH]c3ccccc23)C(=O)OC(C)C)cc1 | male Sprague-Dawley mouse | intravenous | 10 mg/kg | clearance | 5.5 mL/min/kg
CCCC[C@@H](NC(=O)[C@@H](Cc1cn(C(=O)OC)c2ccccc12)NC(=O)[C@H](CC(C)(C)C)NC(=O)N1[C@H](C)CCC[C@@H]1C)C(=O)O | male CD-1 mouse | intravenous | 3 mg/kg | clearance | 222 mL/min/kg
NCc1cc2c(cc1F)C(=O)N(C1CCC(=O)NC1=O)C2 (stereo not drawn) | male CD-1 mouse | intravenous | 1 mg/kg | clearance | 112 mL/min/kg
CN(C)C(=O)c1cc2cnc(Nc3ccc(-c4ccc5c(=O)cc(N6CCOCC6)oc5c4)cc3)nc2n1C1CCCC1 | BALB/c mouse | oral | 20 mg/kg | CL/F | 120 mL/min/kg
Cc1cc(-c2ccnc3[nH]cc(F)c23)cc(F)c1[C@@]1(O)[C@H](C)CN(C2CCS(=O)(=O)CC2)C[C@@H]1C | male CD-1 mouse | intravenous | 1 mg/kg | clearance | 5.86 mL/min/kg
O=C1CCC(N2Cc3cc(CO)c(F)cc3C2=O)C(=O)N1 (stereo not drawn) | male CD-1 mouse | intravenous | 1 mg/kg | clearance | 52.9 mL/min/kg
Cc1ncsc1-c1ccc([C@H](C)NC(=O)[C@@H]2C[C@@H](O)CN2C(=O)[C@@H](NC(=O)CCCCCCCCCCC(=O)NCCCn2cc(-c3ccc4c(c3)CCN4C(=O)Cc3cccc(OC(F)(F)F)c3)c3c(N)ncnc32)C(C)(C)C)cc1 | mouse | intravenous | 1 mg/kg | clearance | 19.8 mL/min/kg
C=CCn1c(=O)c2cnc(Nc3ccc(N4CCN(C)CC4)cc3)nc2n1-c1ccc2c(n1)[C@@](O)(CC)CC2 | mouse | intravenous | 3 mg/kg | clearance | 54 mL/min/kg
Cc1ncsc1-c1ccc([C@H](C)NC(=O)[C@@H]2C[C@@H](O)CN2C(=O)[C@@H](NC(=O)CCCCCCCCC(=O)N2CCC(n3cc(-c4ccc5c(c4)CCN5C(=O)Cc4cccc(OC(F)(F)F)c4)c4c(N)ncnc43)CC2)C(C)(C)C)cc1 | male C57BL/6 mouse | intravenous | 1 mg/kg | clearance | 13.3 mL/min/kg
OCc1nc2ccc(NCc3ccc(C(F)(F)F)cc3)cc2[nH]1 | male BALB/c mouse | oral | 10 mg/kg | CL/F | 61.2 mL/min/kg
Oc1ccc([C@@H]2Oc3ccc(O)cc3[C@@H]3CCC[C@@H]32)cc1 | male C57BL/6 mouse | intravenous | 1 mg/kg | clearance | 1.67 mL/min
